Assay [1] in a line: Inhibition of DNA-PK isolated from human HeLa cell extract assessed as reduction in p53 Ser15 phosphorylation by chemiluminescence assay. The class given is cell-free.
Assay [2] relates to HeLa. As to the kind of experiment: Potentiation of ionizing radiation-induced cytotoxicity in human HeLa cells assessed as dose modification ratio at 0.1 uM pretreated 1 hr before 2 Gy ionizing radiation by Giemsa staining relative untreated control. The class given is functional. The gist of the method:
(§1)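 HeLa cells seeded in six-well dishes and left overnight at 37 °C/5% CO2. Compound or vehicle given 1 h before a single 2 Gy X-ray dose, then incubated overnight. Medium replaced without compound and cells grown 6-8 days. Colonies Giemsa-stained and counted automatically. DMR is % survival at 2 Gy without compound divided by % survival at 2 Gy with compound.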

For assay [3], the system named is HeLa. Kind of assay: Potentiation of ionizing radiation-induced cytotoxicity in human HeLa cells assessed as dose modification ratio at 0.5 uM pretreated 1 hr before 2 Gy ionizing radiation by Giemsa staining relative untreated control. It counts as functional. A digest of the protocol:
as §1

Each structure is given as a SMILES string. pIC50: −log10 of the molar value.

On to `CN1CCN(CC(=O)Nc2ccc(-c3cccn4c(=O)cc(N5CCOCC5)nc34)c3sc4ccccc4c23)CC1`, for which, in assay [1], the pIC50 is 7.62. Also, the Ratio was found to be 2.4 in the assay on HeLa [2] and 9.2 in the assay with HeLa [3].
Take `C[C@@H]1CN(CC(=O)Nc2ccc(-c3cccn4c(=O)cc(N5CCOCC5)nc34)c3sc4ccccc4c23)C[C@H](C)O1`: the pIC50 in assay [1] is 8.15. For the same compound, the Ratio with HeLa [3] is listed as 15.1.
As to `O=C(CN1CCN(CCO)CC1)Nc1ccc(-c2cccc3c(=O)cc(N4CCOCC4)[nH]c23)c2sc3ccccc3c12`, in assay [1], the negative-log IC50 (pIC50) is 7.74. The Ratio in the assay with HeLa [3] is listed as 2.1.
Consider `O=C(CN1CCN(CCO)CC1)Nc1ccc(-c2cccn3c(=O)cc(N4CCOCC4)nc23)c2oc3ccccc3c12`, for which the pIC50 in assay [1] is 7.77. In addition, the Ratio in the assay on HeLa [2] came to 1.3; in the assay with HeLa [3], 5.8.
For `CN1CCN(CC(=O)Nc2ccc(-c3cccc4c(=O)cc(N5CCOCC5)[nH]c34)c3oc4ccccc4c23)CC1`, in assay [1], the pIC50 is 6.94. Further, the Ratio was 1.2 in the assay with HeLa [2] and 1.6 in the assay on HeLa [3].
For `C[C@@H]1CN(CCC(=O)Nc2ccc(-c3cccc4c(=O)cc(N5CCOCC5)[nH]c34)c3oc4ccccc4c23)C[C@H](C)O1`, the pIC50 in assay [1] is 6.82. Moreover, the Ratio in the assay on HeLa [2] was found to be 0.8; in the assay with HeLa [3] it was 0.9.
As to `O=C(CN1CCN(c2ccccn2)CC1)Nc1ccc(-c2cccc3c(=O)cc(N4CCOCC4)[nH]c23)c2sc3ccccc3c12`, the pIC50 in assay [1] was 7.72. Besides, in the assay with HeLa [3], the Ratio came to 5.8.
As for `CCN1CCN(CC(=O)Nc2ccc(-c3cccc4c(=O)cc(N5CCOCC5)[nH]c34)c3oc4ccccc4c23)CC1`, the pIC50 in assay [1] was 7.11. In addition, the Ratio with HeLa [2] came to 1.2; with HeLa [3], 3.6.
With `O=c1cc(N2CCOCC2)nc2c3ccccc3ccn12`, the pIC50 in assay [1] is 6.55.
As for `C[C@@H]1CN(CCC(=O)Nc2ccc(-c3cccn4c(=O)cc(N5CCOCC5)nc34)c3sc4ccccc4c23)C[C@H](C)O1`, the negative logarithm of the IC50 (pIC50) in assay [1] is 7.57. For the same compound, the Ratio with HeLa [2] and in the assay with HeLa [3] was 4.6 each time.
In the case of `CC(C)NC(=O)CN1CCN(CC(=O)Nc2ccc(-c3cccn4c(=O)cc(N5CCOCC5)nc34)c3oc4ccccc4c23)CC1`, in assay [1], the pIC50 was 7.44. Also, the Ratio turned out to be 1.7 in the assay with HeLa [2] and 13 in the assay on HeLa [3].
For the compound `O=C(CN1CCNCC1)Nc1ccc(-c2cccn3c(=O)cc(N4CCOCC4)nc23)c2sc3ccccc3c12`, the pIC50 in assay [1] was 7.60. Also, the Ratio with HeLa [2] is 1.5; in the assay on HeLa [3], 6.2.
On to `C[C@@H]1CN(CCC(=O)Nc2ccc(-c3cccc4c(=O)cc(N5CCOCC5)[nH]c34)c3sc4ccccc4c23)C[C@H](C)O1`, for which, in assay [1], the pIC50 was 7.85. For the same compound, the Ratio with HeLa [3] is 2.2.
For the compound `CCN1CCN(CC(=O)Nc2ccc(-c3cccn4c(=O)cc(N5CCOCC5)nc34)c3oc4ccccc4c23)CC1`, in assay [1], the pIC50 was 7.54. Further, the Ratio with HeLa [2] is given as 1.1; in the assay on HeLa [3], 6.4.
As to `O=c1cc(N2CCOCC2)oc2c1ccc1ccccc12`, the pIC50 in assay [1] is 6.64.
Consider `O=C(CN1CCOCC1)Nc1ccc(-c2cccc3c(=O)cc(N4CCOCC4)[nH]c23)c2sc3ccccc3c12`, for which the pIC50 in assay [1] is 7.22. The Ratio in the assay on HeLa [3] is on record as 3.1.
Regarding `CCN1CCN(CC(=O)Nc2ccc(-c3cccn4c(=O)cc(N5CCOCC5)nc34)c3sc4ccccc4c23)CC1`, the pIC50 in assay [1] is 7.74. Besides, the Ratio in the assay on HeLa [2] is 1.4; with HeLa [3], 7.7.
Taken in the same sequence, the figures for `O=C(CN1CCN(CCOCCO)CC1)Nc1ccc(-c2cccn3c(=O)cc(N4CCOCC4)nc23)c2sc3ccccc3c12` were 7.29, 1 and 8.3.
As to `O=C(CN1CCN(CCO)CC1)Nc1ccc(-c2cccn3c(=O)cc(N4CCOCC4)nc23)c2sc3ccccc3c12`, in assay [1], the negative-log IC50 (pIC50) is 7.72. Also, the Ratio in the assay on HeLa [2] is reported as 1.4; in the assay on HeLa [3], 13.6.
With `O=C(CCN1CCOCC1)Nc1ccc(-c2cccn3c(=O)cc(N4CCOCC4)nc23)c2oc3ccccc3c12`, in assay [1], the pIC50 was 7.11. Moreover, the results for the Ratio in the assay with HeLa [2] and in the assay on HeLa [3] were 1.3 and 6.3, respectively.
As for `O=C(CN1CCOCC1)Nc1ccc(-c2cccc3c(=O)cc(N4CCOCC4)[nH]c23)c2oc3ccccc3c12`, the pIC50 in assay [1] is 6.95. The Ratio in the assay on HeLa [2] worked out at 1.1; in the assay with HeLa [3] it was 1.6.
Take `C[C@@H]1CN(CC(=O)Nc2ccc(-c3cccc4c(=O)cc(N5CCOCC5)[nH]c34)c3oc4ccccc4c23)C[C@H](C)O1`: the pIC50 in assay [1] was 7.43. For the same compound, the Ratio in the assay on HeLa [2] was 1.1; with HeLa [3], 1.6.
Take `O=C(CCN1CCCCC1)Nc1ccc(-c2cccc3c(=O)cc(N4CCOCC4)[nH]c23)c2sc3ccccc3c12`: in assay [1], the negative-log IC50 (pIC50) was 7.29. Moreover, in the assay with HeLa [3], the Ratio turned out to be 2.9.
On to `CN1CCN(CC(=O)Nc2ccc(-c3cccn4c(=O)cc(N5CCOCC5)nc34)c3oc4ccccc4c23)CC1`, for which the pIC50 in assay [1] was 7.52. Besides, the Ratio with HeLa [2] is 1.1; in the assay on HeLa [3] it was 4.3.
In the case of `O=C(CCNCC1CCCO1)Nc1ccc(-c2cccn3c(=O)cc(N4CCOCC4)nc23)c2oc3ccccc3c12` (centres undefined), the pIC50 in assay [1] is 7.12. The Ratio amounted to 1.3 in the assay with HeLa [2] and 7.4 with HeLa [3].
`O=C(CCN1CCOCC1)Nc1ccc(-c2cccn3c(=O)cc(N4CCOCC4)nc23)c2sc3ccccc3c12`: the pIC50 in assay [1] was 7.07. Further, the Ratio with HeLa [2] and in the assay on HeLa [3] was 6.2 throughout.
Turning to `O=C(CN1CCOCC1)Nc1ccc(-c2cccn3c(=O)cc(N4CCOCC4)nc23)c2sc3ccccc3c12`, the pIC50 in assay [1] is 8.10. The Ratio with HeLa [2] was 3.5; in the assay on HeLa [3], 9.9.
Consider `O=C(CN1CCN(CCO)CC1)Nc1ccc(-c2cccc3c(=O)cc(N4CCOCC4)[nH]c23)c2oc3ccccc3c12`, for which the pIC50 in assay [1] is 7.41. The Ratio amounted to 1.3 with HeLa [2] and 1.5 in the assay with HeLa [3].
On to `C[C@@H]1CN(CCC(=O)Nc2ccc(-c3cccn4c(=O)cc(N5CCOCC5)nc34)c3oc4ccccc4c23)C[C@H](C)O1`, for which, in assay [1], the pIC50 is 7.15. The Ratio in the assay with HeLa [2] was determined as 0.9; with HeLa [3] it was 4.1.
Take `CN1CCN(CC(=O)Nc2ccc(-c3cccc4c(=O)cc(N5CCOCC5)[nH]c34)c3sc4ccccc4c23)CC1`: the pIC50 in assay [1] is 7.37. Moreover, the Ratio in the assay with HeLa [3] was 2.5.
In the case of `CC(C)NC(=O)CN1CCN(CC(=O)Nc2ccc(-c3cccn4c(=O)cc(N5CCOCC5)nc34)c3sc4ccccc4c23)CC1`, in assay [1], the pIC50 was 7.60. For the same compound, in the assay on HeLa [3], the Ratio is listed as 7.3.
On to `O=C(CN1CCOCC1)Nc1ccc(-c2cccn3c(=O)cc(N4CCOCC4)nc23)c2oc3ccccc3c12`, for which, in assay [1], the pIC50 was 7.23. The Ratio with HeLa [2] came to 1.4; in the assay with HeLa [3], 2.3.
Regarding `O=C(CCNCC1CCCO1)Nc1ccc(-c2cccc3c(=O)cc(N4CCOCC4)[nH]c23)c2sc3ccccc3c12` (centres undefined), in assay [1], the negative-log IC50 (pIC50) was 6.99. Further, the Ratio in the assay on HeLa [3] was determined as 2.1.
Regarding `COCCN1CCN(CC(=O)Nc2ccc(-c3cccc4c(=O)cc(N5CCOCC5)[nH]c34)c3sc4ccccc4c23)CC1`, the pIC50 in assay [1] is 7.48. Besides, the Ratio stood at 1.2 with HeLa [2] and 8.2 in the assay with HeLa [3].
For `CCN1CCN(CC(=O)Nc2ccc(-c3cccc4c(=O)cc(N5CCOCC5)oc34)c3sc4ccccc4c23)CC1`, the pIC50 in assay [1] was 8.22. Besides, the Ratio in the assay on HeLa [2] amounted to 3.2.
For the compound `O=C(CCNCCCN1CCOCC1)Nc1ccc(-c2cccn3c(=O)cc(N4CCOCC4)nc23)c2sc3ccccc3c12`, in assay [1], the pIC50 was 7.54. In addition, the Ratio in the assay on HeLa [2] and in the assay with HeLa [3] was 1.7 in each case.
`O=C(CCN1CCOCC1)Nc1ccc(-c2cccc3c(=O)cc(N4CCOCC4)[nH]c23)c2sc3ccccc3c12`: in assay [1], the pIC50 is 6.75. Further, in the assay on HeLa [3], the Ratio was 2.8.
As to `NCC(=O)Nc1ccc(-c2cccc3c(=O)cc(N4CCOCC4)[nH]c23)c2sc3ccccc3c12`, the pIC50 in assay [1] is 6.70. In addition, in the assay with HeLa [3], the Ratio was found to be 2.6.
For the compound `COc1ccc(CNCCC(=O)Nc2ccc(-c3cccn4c(=O)cc(N5CCOCC5)nc34)c3sc4ccccc4c23)cc1`, in assay [1], the pIC50 was 7.92. Besides, the Ratio with HeLa [2] and in the assay on HeLa [3] was 6.7 each time.
In the case of `COCCN1CCN(CC(=O)Nc2ccc(-c3cccc4c(=O)cc(N5CCOCC5)[nH]c34)c3oc4ccccc4c23)CC1`, in assay [1], the pIC50 is 7.17. Besides, the Ratio is listed as 1.1 with HeLa [2] and 1.4 in the assay with HeLa [3].
Turning to `CCN1CCN(CC(=O)Nc2ccc(-c3cccc4c(=O)cc(N5CCOCC5)[nH]c34)c3sc4ccccc4c23)CC1`, in assay [1], the pIC50 is 7.21. Also, the Ratio in the assay on HeLa [3] is reported as 3.4.
For `CC(C)NC(=O)CN1CCN(CC(=O)Nc2ccc(-c3cccc4c(=O)cc(N5CCOCC5)[nH]c34)c3oc4ccccc4c23)CC1`, the pIC50 in assay [1] is 7.26. Moreover, the Ratio was determined as 1.4 in the assay with HeLa [2] and 1.6 in the assay on HeLa [3].
With `O=C(CN1CCN(c2ccccn2)CC1)Nc1ccc(-c2cccn3c(=O)cc(N4CCOCC4)nc23)c2sc3ccccc3c12`, in assay [1], the pIC50 was 6.76. In addition, the Ratio in the assay on HeLa [3] is given as 3.9.
Taken in the same sequence, the figures for `O=C(CCN1CCCCCC1)Nc1ccc(-c2cccc3c(=O)cc(N4CCOCC4)[nH]c23)c2sc3ccccc3c12` were 6.85 and 2.2.
`CC(=O)N1CCN(CCC(=O)Nc2ccc(-c3cccc4c(=O)cc(N5CCOCC5)[nH]c34)c3sc4ccccc4c23)CC1`: in assay [1], the negative logarithm of the IC50 (pIC50) is 7.68. The Ratio in the assay on HeLa [3] was 2.6.
Taken in the same sequence, the figures for `O=C(CN1CCNCC1)Nc1ccc(-c2cccc3c(=O)cc(N4CCOCC4)[nH]c23)c2sc3ccccc3c12` were 6.88 and 2.2.
On to `O=C(CNCCCN1CCOCC1)Nc1ccc(-c2cccc3c(=O)cc(N4CCOCC4)[nH]c23)c2sc3ccccc3c12`, for which, in assay [1], the pIC50 is 7.19. Moreover, the Ratio in the assay on HeLa [3] turned out to be 4.

Values taken from ChEMBL document CHEMBL1629444, “DNA-dependent protein kinase (DNA-PK) inhibitors. Synthesis and biological activity of quinolin-4-one and pyridopyrimidin-4-one surrogates for the chromen-4-one chemotype” (J Med Chem, 2010).
